From ChEMBL document CHEMBL1154873, “Synthesis and evaluation of the alpha-glucosidase inhibitory activity of 3-[4-(phenylsulfonamido)benzoyl]-2H-1-benzopyran-2-one derivatives” (Eur J Med Chem, 2010)

Assay: inhibition of yeast alpha-glucosidase pretreated for 10 mins before maltose challenge measured after 10 mins
Parameters: species or system Saccharomyces cerevisiae
Summary of the method: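 0.02 U α-glucosidase with compound in 67 mM potassium phosphate, pH 6.8, preincubated 37 °C 10 min. 0.1 M maltose added, then room temperature 10 min. Glucose detected colorimetrically at A490 against no-compound and no-enzyme/no-compound blanks. Compounds giving over 50% inhibition were retested at eight threefold-diluted concentrations in duplicate, and IC50 was derived by curve fitting.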

Compound	IC50
O=C(c1ccc(NS(=O)(=O)c2ccccc2)cc1)c1cc2cc(Cl)ccc2oc1=O	> 30 µM
O=C(c1ccc(NS(=O)(=O)c2ccccc2)cc1)c1cc2ccc(O)cc2oc1=O	5.77 µM
Cc1ccc(S(=O)(=O)Nc2ccc(C(=O)c3cc4cc(C(C)(C)C)cc(C(C)(C)C)c4oc3=O)cc2)cc1	10.1 µM
COc1ccc2cc(C(=O)c3ccc(NS(=O)(=O)c4ccc(C)cc4)cc3)c(=O)oc2c1	> 30 µM
O=C(c1ccc(NS(=O)(=O)c2ccccc2)cc1)c1cc2cc(Br)cc(Br)c2oc1=O	> 30 µM
CC(C)(C)c1cc(C(C)(C)C)c2oc(=O)c(C(=O)c3ccc(NS(=O)(=O)c4ccccc4)cc3)cc2c1	7.13 µM
COc1ccc2cc(C(=O)c3ccc(NS(=O)(=O)c4ccccc4)cc3)c(=O)oc2c1	> 30 µM
Cc1ccc(S(=O)(=O)Nc2ccc(C(=O)c3cc4ccccc4oc3=O)cc2)cc1	3.58 µM
Cc1ccc(S(=O)(=O)Nc2ccc(C(=O)c3cc4cc(F)ccc4oc3=O)cc2)cc1	4.6 µM
Cc1ccc(S(=O)(=O)Nc2ccc(C(=O)c3cc4cc(Cl)ccc4oc3=O)cc2)cc1	26.7 µM
CCN(CC)c1ccc2cc(C(=O)c3ccc(NS(=O)(=O)c4ccc(C)cc4)cc3)c(=O)oc2c1	0.347 µM
COc1cc2cc(C(=O)c3ccc(NS(=O)(=O)c4ccc(C)cc4)cc3)c(=O)oc2cc1OC	5.59 µM
O=C(c1ccc(NS(=O)(=O)c2ccccc2)cc1)c1cc2cc(F)ccc2oc1=O	7.18 µM
CCN(CC)c1ccc2cc(C(=O)c3ccc(NS(=O)(=O)c4ccccc4)cc3)c(=O)oc2c1	0.294 µM
COc1cc2cc(C(=O)c3ccc(NS(=O)(=O)c4ccccc4)cc3)c(=O)oc2cc1O	0.199 µM

Continued, values first:

IC50	Compound
> 30 µM	COc1cc2cc(C(=O)c3ccc(NS(=O)(=O)c4ccccc4)cc3)c(=O)oc2cc1OC
> 30 µM	Cc1ccc(S(=O)(=O)Nc2ccc(C(=O)c3cc4cc(Br)ccc4oc3=O)cc2)cc1
3.28 µM	O=C(c1ccc(NS(=O)(=O)c2ccccc2)cc1)c1cc2ccccc2oc1=O
7.73 µM	Cc1ccc(S(=O)(=O)Nc2ccc(C(=O)c3cc4cc(Br)cc(Br)c4oc3=O)cc2)cc1
1.12 µM	Cc1ccc(S(=O)(=O)Nc2ccc(C(=O)c3cc4ccc(O)cc4oc3=O)cc2)cc1
> 30 µM	O=C(c1ccc(NS(=O)(=O)c2ccccc2)cc1)c1cc2cc(Br)ccc2oc1=O
0.0645 µM	COc1cc2cc(C(=O)c3ccc(NS(=O)(=O)c4ccc(C)cc4)cc3)c(=O)oc2cc1O
